Experimental data from ChEMBL document CHEMBL1156892, “Synthesis and in vitro evaluation of bisphosphonated glycopeptide prodrugs for the treatment of osteomyelitis” (Bioorg Med Chem Lett, 2010).
Converted amounts (≈) assume the structure as drawn.

Key:
Staphylococcus aureus [1] = experiment: Antibacterial activity against Staphylococcus aureus ATCC 13709 in cation adjusted Mueller-Hinton broth by […] assay in presence of 50% human serum; assay type: functional
Method in brief: (§1)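 MIC determination against S. aureus ATCC13709. Medium is cation-adjusted Mueller-Hinton broth, alone or supplemented with mouse, human or rat serum as specified per line.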

Staphylococcus aureus [2] = experiment: Antibacterial activity against Staphylococcus aureus ATCC 13709 in cation adjusted Mueller-Hinton broth by […] assay in presence of 50% rat serum; assay type: functional; method in brief: as §1
Staphylococcus aureus [3] = experiment: Antibacterial activity against Staphylococcus aureus ATCC 13709 in cation adjusted Mueller-Hinton broth by […] assay in presence of 50% mouse serum; assay type: functional; method in brief: as §1
Oryctolagus cuniculus = species: Oryctolagus cuniculus; experiment: Binding affinity to rabbit bone assessed as drug level bound to bone powder at 0.25 to 4 ug/ml after 24 hrs; assay type: tissue-based; details: Bone element
Staphylococcus aureus [4] = experiment: Antibacterial activity against Staphylococcus aureus ATCC 13709 in cation adjusted Mueller-Hinton broth by […] assay; assay type: functional; method in brief: as §1
[5] = Stability in phosphate buffered saline assessed as conversion of drug to oritavancin after 24 hrs; assay type: physicochemical; details: buffer, BLD = below limit of detection
Method in brief: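 Prodrugs incubated 24 h in phosphate-buffered saline. Regeneration of parent drug is expressed as % conversion. Parallel incubations were run in 50% rat or human serum diluted in PBS to assess enzymatic cleavage.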

Staphylococcus aureus [6] = experiment: Antibacterial activity against Staphylococcus aureus ATCC 13709 in cation adjusted Mueller-Hinton broth by […] assay in absence of polysorbate-80; assay type: functional
Method in brief: (§2)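 MIC against S. aureus ATCC13709 in cation-adjusted Mueller-Hinton broth, alone or with mouse, human or rat serum, run without polysorbate-80 in the medium.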

Staphylococcus aureus [7] = experiment: Antibacterial activity against Staphylococcus aureus ATCC 13709 in cation adjusted Mueller-Hinton broth by […] assay in presence of 50% human serum in absence of polysorbate-80; assay type: functional; method in brief: as §2
Streptococcus pneumoniae = experiment: Antibacterial activity against Streptococcus pneumoniae ATCC 700902 by agar diffusion assay; assay type: functional
Staphylococcus aureus [8] = experiment: Antibacterial activity against Staphylococcus aureus ATCC 13709 in cation adjusted Mueller-Hinton broth by […] assay in presence of 50% mouse serum in absence of polysorbate-80; assay type: functional; method in brief: as §2
Staphylococcus aureus [9] = experiment: Antibacterial activity against Staphylococcus aureus ATCC 13709 in cation adjusted Mueller-Hinton broth by […] assay in presence of 50% rat serum in absence of polysorbate-80; assay type: functional; method in brief: as §2

SMILES	MIC (Staphylococcus aureus [1])	MIC (Staphylococcus aureus [2])	MIC (Staphylococcus aureus [3])	Activity (Oryctolagus cuniculus)	MIC (Staphylococcus aureus [4])	Activity [5]	MIC (Staphylococcus aureus [6])	MIC (Staphylococcus aureus [7])	MIC (Streptococcus pneumoniae)	MIC (Staphylococcus aureus [8])	MIC (Staphylococcus aureus [9])
CC(C)C[C@H](C(=O)N[C@H]1C(=O)N[C@@H](CC(N)=O)C(=O)N[C@H]2C(=O)N[C@H]3C(=O)N[C@H](C(=O)N[C@H](C(=O)O)c4cc(O)cc(O)c4-c4cc3ccc4O)[C@H](O[C@H]3C[C@](C)(N)[C@@H](O)[C@H](C)O3)c3cc(Cl)c(c(Cl)c3)Oc3cc2cc(c3O[C@H]2O[C@@H](CO)[C@@H](O)[C@H](O)[C@H]2O[C@@H]2C[C@@](C)(NCc3ccc(-c4ccc(Cl)cc4)cc3)[C@@H](O)[C@@H](C)O2)Oc2ccc(cc2Cl)[C@H]1O)N(C)C(=O)OCOC(=O)CCC(P(=O)(O)O)P(=O)(O)O	4 µg/mL	1 µg/mL	0.5 µg/mL	96.9%	8 µg/mL (≈ 3.75 µM)	–	–	–	–	–	–
CC(C)C[C@H](C(=O)N[C@H]1C(=O)N[C@@H](CC(N)=O)C(=O)N[C@H]2C(=O)N[C@H]3C(=O)N[C@H](C(=O)N[C@H](C(=O)O)c4cc(O)cc(O)c4-c4cc3ccc4O)[C@H](O[C@H]3C[C@](C)(N)[C@@H](O)[C@H](C)O3)c3cc(Cl)c(c(Cl)c3)Oc3cc2cc(c3O[C@H]2O[C@@H](CO)[C@@H](O)[C@H](O)[C@H]2O[C@@H]2C[C@@](C)(NCc3ccc(-c4ccc(Cl)cc4)cc3)[C@@H](O)[C@@H](C)O2)Oc2ccc(cc2Cl)[C@H]1O)N(C)C(=O)CCC(P(=O)(O)O)P(=O)(O)O	> 32 µg/mL	> 32 µg/mL	> 32 µg/mL	99.8%	> 32 µg/mL	–	–	–	–	–	–
CC(C)C[C@H](C(=O)N[C@H]1C(=O)N[C@@H](CC(N)=O)C(=O)N[C@H]2C(=O)N[C@H]3C(=O)N[C@H](C(=O)N[C@H](C(=O)O)c4cc(O)cc(O)c4-c4cc3ccc4O)[C@H](O[C@H]3C[C@](C)(N)[C@@H](O)[C@H](C)O3)c3cc(Cl)c(c(Cl)c3)Oc3cc2cc(c3O[C@H]2O[C@@H](CO)[C@@H](O)[C@H](O)[C@H]2O[C@@H]2C[C@@](C)(NCc3ccc(-c4ccc(Cl)cc4)cc3)[C@@H](O)[C@@H](C)O2)Oc2ccc(cc2Cl)[C@H]1O)N(C)C(=O)OCOC(=O)CCCC(P(=O)(O)O)P(=O)(O)O	> 32 µg/mL	32 µg/mL	32 µg/mL	99.9%	32 µg/mL (≈ 14.9 µM)	BLD	–	–	–	–	–
CN[C@H](CC(C)C)C(=O)N[C@H]1C(=O)N[C@@H](CC(N)=O)C(=O)N[C@H]2C(=O)N[C@H]3C(=O)N[C@H](C(=O)N[C@H](C(=O)O)c4cc(O)cc(O)c4-c4cc3ccc4O)[C@H](O[C@H]3C[C@](C)(N)[C@@H](O)[C@H](C)O3)c3ccc(c(Cl)c3)Oc3cc2cc(c3O[C@@H]2O[C@H](CO)[C@@H](O)[C@H](O)[C@H]2O[C@H]2C[C@](C)(NCc3ccc(-c4ccc(Cl)cc4)cc3)[C@@H](O)[C@H](C)O2)Oc2ccc(cc2Cl)[C@H]1O [ORITAVANCIN]	–	–	–	–	–	–	0.5 µg/mL (≈ 0.279 µM)	1 µg/mL	1 ng/mL (≈ 0.000558 µM)	2 µg/mL	0.25 µg/mL
CN[C@H](CC(C)C)C(=O)N[C@H]1C(=O)N[C@@H](CC(N)=O)C(=O)N[C@H]2C(=O)N[C@H]3C(=O)N[C@H](C(=O)N[C@H](C(=O)OCC(=O)Nc4ccc(CC(P(=O)(O)O)P(=O)(O)O)cc4)c4cc(O)cc(O)c4-c4cc3ccc4O)[C@H](O[C@H]3C[C@](C)(N)[C@@H](O)[C@H](C)O3)c3cc(Cl)c(c(Cl)c3)Oc3cc2cc(c3O[C@H]2O[C@@H](CO)[C@@H](O)[C@H](O)[C@H]2O[C@@H]2C[C@@](C)(NCc3ccc(-c4ccc(Cl)cc4)cc3)[C@@H](O)[C@@H](C)O2)Oc2ccc(cc2Cl)[C@H]1O	> 32 µg/mL	8 µg/mL	8 µg/mL	–	> 32 µg/mL	–	–	–	–	–	–
CN[C@H](CC(C)C)C(=O)N[C@H]1C(=O)N[C@@H](CC(N)=O)C(=O)N[C@H]2C(=O)N[C@H]3C(=O)N[C@H](C(=O)N[C@H](C(=O)OCC(=O)NC(P(=O)(O)O)P(=O)(O)O)c4cc(O)cc(O)c4-c4cc3ccc4O)[C@H](O)c3cc(Cl)c(c(Cl)c3)Oc3cc2cc(c3O[C@H]2O[C@@H](CO)[C@@H](O)[C@H](O)[C@H]2O[C@@H]2C[C@@](C)(N)[C@@H](O)[C@@H](C)O2)Oc2ccc(cc2Cl)[C@H]1O	8 µg/mL	32 µg/mL	16 µg/mL	96.5%	16 µg/mL (≈ 9.33 µM)	–	–	–	–	–	–
CC(C)C[C@H](C(=O)N[C@H]1C(=O)N[C@@H](CC(N)=O)C(=O)N[C@H]2C(=O)N[C@H]3C(=O)N[C@H](C(=O)N[C@H](C(=O)O)c4cc(O)cc(O)c4-c4cc3ccc4O)[C@H](O[C@H]3C[C@](C)(N)[C@@H](O)[C@H](C)O3)c3cc(Cl)c(c(Cl)c3)Oc3cc2cc(c3O[C@H]2O[C@@H](CO)[C@@H](O)[C@H](O)[C@H]2O[C@@H]2C[C@@](C)(NCc3ccc(-c4ccc(Cl)cc4)cc3)[C@@H](O)[C@@H](C)O2)Oc2ccc(cc2Cl)[C@H]1O)N(C)C(=O)CC(P(=O)(O)O)P(=O)(O)O	32 µg/mL	4 µg/mL	4 µg/mL	99.9%	32 µg/mL (≈ 15.7 µM)	–	–	–	–	–	–
CN[C@H](CC(C)C)C(=O)N[C@H]1C(=O)N[C@@H](CC(N)=O)C(=O)N[C@H]2C(=O)N[C@H]3C(=O)N[C@H](C(=O)N[C@H](C(=O)OCC(=O)Nc4ccc(CC(P(=O)(O)O)P(=O)(O)O)cc4)c4cc(O)cc(O)c4-c4cc3ccc4O)[C@H](O)c3cc(Cl)c(c(Cl)c3)Oc3cc2cc(c3O[C@H]2O[C@@H](CO)[C@@H](O)[C@H](O)[C@H]2O[C@@H]2C[C@@](C)(N)[C@@H](O)[C@@H](C)O2)Oc2ccc(cc2Cl)[C@H]1O	16 µg/mL	32 µg/mL	16 µg/mL	96.7%	16 µg/mL (≈ 8.86 µM)	–	–	–	–	–	–
CN[C@H](CC(C)C)C(=O)N[C@H]1C(=O)N[C@@H](CC(N)=O)C(=O)N[C@H]2C(=O)N[C@H]3C(=O)N[C@H](C(=O)N[C@H](C(=O)OCC(=O)NC(P(=O)(O)O)P(=O)(O)O)c4cc(O)cc(O)c4-c4cc3ccc4O)[C@H](O[C@H]3C[C@](C)(N)[C@@H](O)[C@H](C)O3)c3cc(Cl)c(c(Cl)c3)Oc3cc2cc(c3O[C@H]2O[C@@H](CO)[C@@H](O)[C@H](O)[C@H]2O[C@@H]2C[C@@](C)(NCc3ccc(-c4ccc(Cl)cc4)cc3)[C@@H](O)[C@@H](C)O2)Oc2ccc(cc2Cl)[C@H]1O	32 µg/mL	2 µg/mL	2 µg/mL	97.6%	16 µg/mL (≈ 7.77 µM)	–	–	–	–	–	–
